Measurements published in ChEMBL document CHEMBL1125642, “Fluorocarbocyclic nucleosides: synthesis and antiviral activity of 2'- and 6'-fluorocarbocyclic 2'-deoxy guanosines” (1991).
Values after ≈ are worked out from the molar mass of the structure shown.

Legend:
Human alphaherpesvirus 2 [1] = assay: Concentration required to inhibit HSV-2 strain 186 cytopathic effect by 50% was measured by plaque reduction assay; format: functional; details: for IC50: Human alphaherpesvirus 2, read-out: ID50 (the source's name)
How it was run: (§1)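 Plaque reduction in confluent Vero monolayers infected with 30-40 PFU of HSV-1 KOS or HSV-2 186, with 1 h adsorption at 37 °C. Cells were then overlaid with maintenance medium containing 0.75% carboxymethylcellulose and a range of compound concentrations. After 2 days at 37 °C, cells were fixed and stained and plaques counted. ID50 is the concentration giving 50% plaque reduction.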

Human alphaherpesvirus 1 [2] = assay: Concentration required to inhibit HSV-1 strain KOS cytopathic effect by 50% was measured by plaque reduction assay; format: functional; details: for IC50: Human alphaherpesvirus 1, read-out: ID50 (the source's name); how it was run: as §1
Vero = assay: Cytotoxicity was evaluated by measuring the dose affecting 50% of mock-infected Vero monolayers; format: functional; details: Chlorocebus sabaeus, read-out: ID50 (the source's name)
How it was run: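 Mock-infected confluent Vero monolayers were incubated with compound for 48 h at 37 °C and examined microscopically. Gross changes in staining, cell number or morphology were scored. The value is the dose affecting 50% of the monolayer.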

Human alphaherpesvirus 2 [3] = assay: In vivo efficacy of compound against HSV-2 strain A133 in the mouse system model was measured at 6.25 dose(mg/kg), activity expressed as Survivors counted on day 21; […]; format: functional
How it was run: (§2)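 Female albino mice (15-18 g) were challenged ip with 0.2 mL virus suspension at (5-15) × LD50. Starting 1 h later, they were dosed sc (0.2 mL, saline) twice daily for 4 days. Doses were the maximum tolerated dose and serial dilutions of it. Groups had 5-10 mice. Survivors were counted on day 21, and ED50 (mg/kg per dose) came from logit transformation (Litchfield–Wilcoxon).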

Human alphaherpesvirus 2 [4] = assay: In vivo efficacy of compound against HSV-2 strain A133 in the mouse system model was measured at 0.025 dose(mg/kg), activity expressed as Survivors counted on day 21; 0/10; format: functional; how it was run: as §2
Human alphaherpesvirus 1 [5] = assay: In vivo efficacy of compound against HSV-1 strain A133 in the mouse system model was measured at 3.1 dose(mg/kg), activity expressed as Survivors counted on day 21; 10/10; format: functional; how it was run: as §2
Human alphaherpesvirus 1 [6] = assay: In vivo efficacy of compound against HSV-1 strain A133 in the mouse system model was measured at 0.012 dose(mg/kg), activity expressed as Survivors counted on day 21; 1/10; format: functional; how it was run: as §2
Human alphaherpesvirus 1 [7] = assay: In vivo efficacy of compound against HSV-1 strain A133 in the mouse system model was measured at 0.05 dose(mg/kg), activity expressed as Survivors counted on day 21; 1/10; format: functional; how it was run: as §2
Human alphaherpesvirus 1 [8] = assay: In vivo efficacy of compound against HSV-1 strain A133 in the mouse system model was measured at 0.2 dose(mg/kg), activity expressed as Survivors counted on day 21; 4/10; format: functional; how it was run: as §2
Human alphaherpesvirus 1 [9] = assay: In vivo efficacy of compound against HSV-1 strain A133 in the mouse system model was measured at 0.8 dose(mg/kg), activity expressed as Survivors counted on day 21; 10/10; format: functional; how it was run: as §2
Human alphaherpesvirus 1 [10] = assay: Compound was measured for the inhibition of HSV-1 strain A133 in the mouse system model at 0.2 dose(mg/kg); format: functional; how it was run: as §2
Human alphaherpesvirus 2 [11] = assay: Compound was measured for the inhibition of HSV-2 strain A133 in the mouse system model at 0.7 dose(mg/kg); format: functional; how it was run: as §2
Human alphaherpesvirus 2 [12] = assay: In vivo efficacy of compound against HSV-2 strain CT in the mouse system model was measured at 0.1 dose(mg/kg), activity expressed as Survivors counted on day 21; 2/10
Human alphaherpesvirus 2 [13] = assay: In vivo efficacy of compound against HSV-2 strain CT in the mouse system model was measured at 0.7 dose(mg/kg), activity expressed as Survivors counted on day 21; 2/10
Human alphaherpesvirus 2 [14] = assay: In vivo efficacy of compound against HSV-2 strain CT in the mouse system model was measured at 1.6 dose(mg/kg), activity expressed as Survivors counted on day 21; 7/10
Human alphaherpesvirus 2 [15] = assay: In vivo efficacy of compound against HSV-2 strain A133 in the mouse system model was measured at 6.25 dose(mg/kg), activity expressed as Survivors counted on day 21; 5/5; format: functional; how it was run: as §2
Human alphaherpesvirus 2 [16] = assay: In vivo efficacy of compound against HSV-2 strain A133 in the mouse system model was measured at 0.8 dose(mg/kg), activity expressed as Survivors counted on day 21; 2/5; format: functional; how it was run: as §2
Human alphaherpesvirus 2 [17] = assay: Compound was measured for the inhibition of HSV-2 strain A133 in the mouse system model at 3.1 dose(mg/kg); format: functional; how it was run: as §2
Human alphaherpesvirus 2 [18] = assay: In vivo efficacy of compound against HSV-1 strain A133 in the mouse system model was measured at 1.6 dose(mg/kg), activity expressed as Survivors counted on day 21; 4/5; format: functional; how it was run: as §2
Human alphaherpesvirus 2 [19] = assay: In vivo efficacy of compound against HSV-2 strain A133 in the mouse system model was measured at 0.4 dose(mg/kg), activity expressed as Survivors counted on day 21; 0/5; format: functional; how it was run: as §2
Human alphaherpesvirus 2 [20] = assay: In vivo efficacy of compound against HSV-2 strain A133 in the mouse system model was measured at 3.1 dose(mg/kg), activity expressed as Survivors counted on day 21; 4/5; format: functional; how it was run: as §2
Human alphaherpesvirus 1 [21] = assay: In vivo efficacy of compound against HSV-1 strain A133 in the mouse system model was measured at 1.6 dose(mg/kg), activity expressed as Survivors counted on day 21; 2/5; format: functional; how it was run: as §2
Human alphaherpesvirus 1 [22] = assay: In vivo efficacy of compound against HSV-1 strain A133 in the mouse system model was measured at 3.1 dose(mg/kg), activity expressed as Survivors counted on day 21; 4/5; format: functional; how it was run: as §2
Human alphaherpesvirus 1 [23] = assay: In vivo efficacy of compound against HSV-1 strain A133 in the mouse system model was measured at 0.1 dose(mg/kg), activity expressed as Survivors counted on day 21; 0/5; format: functional; how it was run: as §2
Human alphaherpesvirus 1 [24] = assay: In vivo efficacy of compound against HSV-1 strain A133 in the mouse system model was measured at 0.4 dose(mg/kg), activity expressed as Survivors counted on day 21; 2/5; format: functional; how it was run: as §2
Human alphaherpesvirus 1 [25] = assay: Compound was measured for the inhibition of HSV-1 strain A133 in the mouse system model at 1.6 dose(mg/kg); format: functional; how it was run: as §2
Human alphaherpesvirus 2 [26] = assay: In vivo efficacy of compound against HSV-2 strain A133 in the mouse system model was measured at 50 dose(mg/kg), activity expressed as Survivors counted on day 21; 1/5; format: functional; how it was run: as §2
Human alphaherpesvirus 2 [27] = assay: In vivo efficacy of compound against HSV-2 strain A133 in the mouse system model was measured at 6.25 dose(mg/kg), activity expressed as Survivors counted on day 21; format: functional; how it was run: as §2
Human alphaherpesvirus 2 [28] = assay: Compound was measured for the inhibition of HSV-2 strain A133 in the mouse system model at 25 dose(mg/kg); format: functional; how it was run: as §2
Human alphaherpesvirus 1 [29] = assay: In vivo efficacy of compound against HSV-1 strain A133 in the mouse system model was measured at 25 dose(mg/kg), activity expressed as Survivors counted on day 21; 2/5; format: functional; how it was run: as §2
Human alphaherpesvirus 1 [30] = assay: In vivo efficacy of compound against HSV-1 strain A133 in the mouse system model was measured at 6.25 dose(mg/kg), activity expressed as Survivors counted on day 21; 0/10; format: functional; how it was run: as §2
Human alphaherpesvirus 1 [31] = assay: In vivo efficacy of compound against HSV-1 strain A133 in the mouse system model was measured at 100 dose(mg/kg), activity expressed as Survivors counted on day 21; 3/5; format: functional; how it was run: as §2
Human alphaherpesvirus 1 [32] = assay: In vivo efficacy of compound against HSV-1 strain A133 in the mouse system model was measured at 100 dose(mg/kg), activity expressed as Survivors counted on day 21; 8/10; format: functional; how it was run: as §2
Human alphaherpesvirus 1 [33] = assay: In vivo efficacy of compound against HSV-1 strain A133 in the mouse system model was measured at 25 dose(mg/kg), activity expressed as Survivors counted on day 21; 1/10; format: functional; how it was run: as §2
Human alphaherpesvirus 1 [34] = assay: Compound was measured for the inhibition of HSV-1 strain A133 in the mouse system model at 25 dose(mg/kg); format: functional; how it was run: as §2
Human alphaherpesvirus 1 [35] = assay: In vivo efficacy of compound against HSV-1 strain A133 in the mouse system model was measured at 6.25 dose(mg/kg), activity expressed as Survivors counted on day 21; 0/5; format: functional; how it was run: as §2
Human alphaherpesvirus 2 [36] = assay: In vivo efficacy of compound against HSV-2 strain CT in the mouse system model was measured at 100dose(mg/kg), activity expressed as Survivors counted on day 21; 2/5
Human alphaherpesvirus 2 [37] = assay: In vivo efficacy of compound against HSV-2 strain CT in the mouse system model was measured at 25 dose(mg/kg), activity expressed as Survivors counted on day 21; 3/5
Human alphaherpesvirus 2 [38] = assay: In vivo efficacy of compound against HSV-2 strain CT in the mouse system model was measured at 25 dose(mg/kg), activity expressed as Survivors counted on day 21; 2/10
Human alphaherpesvirus 2 [39] = assay: In vivo efficacy of compound against HSV-2 strain CT in the mouse system model was measured at 100 dose(mg/kg), activity expressed as Survivors counted on day 21; 7/10

With `Nc1nc2c(ncn2[C@@H]2C[C@H](CO)[C@@H](O)[C@H]2F)c(=O)[nH]1` the IC50 (Human alphaherpesvirus 2 [1]) was 70 µg/mL (≈ 247 µM), the IC50 (Human alphaherpesvirus 1 [2]) was 2.35 µg/mL (≈ 8.3 µM) and the IC50 (Vero) was over 300 µg/mL.

Work on `Nc1nc2c(ncn2[C@@H]2C[C@H](CO)[C@@H](O)[C@@H]2F)c(=O)[nH]1` yielded a Survivors (Human alphaherpesvirus 2 [3]) of 9, an IC50 (Human alphaherpesvirus 2 [1]) of 0.05 µg/mL (≈ 0.177 µM) and a Survivors (Human alphaherpesvirus 2 [4]) of 0. For the same compound, the Survivors (Human alphaherpesvirus 1 [5]) was 10, the IC50 (Human alphaherpesvirus 1 [2]) was 0.006 µg/mL (≈ 0.0212 µM) and the Survivors (Human alphaherpesvirus 1 [6]) was 1. For the same compound, the Survivors (Human alphaherpesvirus 1 [7]) was 1, the Survivors (Human alphaherpesvirus 1 [8]) was 4 and the Survivors (Human alphaherpesvirus 1 [9]) was 10. For the same compound, the ED50 (Human alphaherpesvirus 1 [10]) was 0.2 mg/kg, the IC50 (Vero) was over 300 µg/mL and the ED50 (Human alphaherpesvirus 2 [11]) was 0.8 mg/kg. It also gave a Survivors (Human alphaherpesvirus 2 [12]) of 2, a Survivors (Human alphaherpesvirus 2 [13]) of 2 and a Survivors (Human alphaherpesvirus 2 [14]) of 7.

`Nc1nc(O)c2ncn([C@@H]3C[C@H](CO)[C@@H](O)C3)c2n1` was tested, and the IC50 (Human alphaherpesvirus 2 [1]) was 0.44 µg/mL (≈ 1.66 µM), the IC50 (Human alphaherpesvirus 1 [2]) was 0.06 µg/mL (≈ 0.226 µM) and the IC50 (Vero) was 300 µg/mL (≈ 1130 µM).

`Nc1nc(O)c2ncn(C3CC(O)C(CO)C3F)c2n1` (single isomer, unassigned; (+)) showed a Survivors (Human alphaherpesvirus 2 [15]) of 5, a Survivors (Human alphaherpesvirus 2 [16]) of 2 and an ED50 (Human alphaherpesvirus 2 [17]) of 1.1 mg/kg. The ID50 (Human alphaherpesvirus 2 [1]) was 0.77 µg/mL (≈ 2.72 µM), the Survivors (Human alphaherpesvirus 2 [18]) was 4 and the Survivors (Human alphaherpesvirus 2 [19]) was 0. The Survivors (Human alphaherpesvirus 2 [20]) was 4, the Survivors (Human alphaherpesvirus 1 [21]) was 2 and the Survivors (Human alphaherpesvirus 1 [22]) was 4. For the same compound, the ID50 (Human alphaherpesvirus 1 [2]) was 0.16 µg/mL (≈ 0.565 µM), the Survivors (Human alphaherpesvirus 1 [23]) was 0 and the Survivors (Human alphaherpesvirus 1 [24]) was 2. The ED50 (Human alphaherpesvirus 1 [25]) was 0.97 mg/kg and the IC50 (Vero) was over 300 µg/mL.

For `Nc1nc(O)c2ncn(C3CC(O)C(CO)C3F)c2n1` (single isomer, unassigned; (-)), the ID50 (Human alphaherpesvirus 2 [1]) was 155 µg/mL (≈ 547 µM) and the ID50 (Human alphaherpesvirus 1 [2]) was 15 µg/mL (≈ 53 µM).

Work on `Nc1nc2c(ncn2COCCO)c(=O)[nH]1` [ACYCLOVIR] yielded a Survivors (Human alphaherpesvirus 2 [26]) of 1, a Survivors (Human alphaherpesvirus 2 [27]) of 0 and an ED50 (Human alphaherpesvirus 2 [28]) of 58 mg/kg. It also gave an IC50 (Human alphaherpesvirus 2 [1]) of 0.6 µg/mL (≈ 2.66 µM), a Survivors (Human alphaherpesvirus 1 [29]) of 2 and a Survivors (Human alphaherpesvirus 1 [30]) of 0. It also gave an IC50 (Human alphaherpesvirus 1 [2]) of 0.2 µg/mL (≈ 0.888 µM), a Survivors (Human alphaherpesvirus 1 [31]) of 3 and a Survivors (Human alphaherpesvirus 1 [32]) of 8. It also gave a Survivors (Human alphaherpesvirus 1 [33]) of 1, an ED50 (Human alphaherpesvirus 1 [34]) of about 50 mg/kg and an ED50 (Human alphaherpesvirus 1 [34]; Human alphaherpesvirus 1, read-out: ED50) of 58 mg/kg. The Survivors (Human alphaherpesvirus 1 [35]) was 0, the IC50 (Vero) was over 300 µg/mL and the Survivors (Human alphaherpesvirus 2 [36]) was 2. It also gave a Survivors (Human alphaherpesvirus 2 [37]) of 3, a Survivors (Human alphaherpesvirus 2 [38]) of 2 and a Survivors (Human alphaherpesvirus 2 [39]) of 7.

In the case of `Nc1nc(O)c2ncn([C@@H]3O[C@H](CO)[C@@H](O)[C@@H]3F)c2n1` [F-ARAG], the IC50 (Human alphaherpesvirus 2 [1]) is reported as 19 µg/mL (≈ 66.6 µM), the IC50 (Human alphaherpesvirus 1 [2]) is reported as 5 µg/mL (≈ 17.5 µM) and the IC50 (Vero) is reported as over 100 µg/mL.
